Assay results: ChEMBL document CHEMBL1130330, “Synthesis of gonadotropin-releasing hormone III analogs. Structure-antitumor activity relationships” (1997)
Square brackets hold non-standard residues; d marks the D form. Peptide text beside a SMILES is read from it. pGlu = O=C1CC[C@@H](C(=O)O)N1

Tests used:
PC-3 [1] = test: The concentration to inhibit colony formation of PC3 human tumor cell lines; assay type: functional
Procedure, shortened: (§1)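 Clonogenic assay on human tumor cell lines, with each peptide at 50 (unit as printed). Colony formation reflects cell survival. Results are given as % inhibition of colony formation relative to untreated controls, mean ± deviation.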

MCF7 [2] = test: (§2) The concentration to inhibit colony formation of MCF-7 human tumor cell lines; assay type: functional; procedure, shortened: as §1
MDA-MB-231 [3] = test: The concentration to inhibit cell proliferation of MDA-MB-231 human tumor cell lines using the sulforhodamine B assay; assay type: functional
Procedure, shortened: (§3)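 Sulforhodamine B assay with each peptide at 50 (unit as printed). Dye bound to cells is quantified spectrophotometrically. Results are expressed as % inhibition relative to control, mean ± deviation.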

Ishikawa = test: The concentration to inhibit colony formation of Ishikawa human tumor cell lines; assay type: functional; procedure, shortened: as §1
MCF7 [4] = test: The concentration to inhibit cell proliferation of MCF-7 human tumor cell lines using the sulforhodamine B assay; assay type: functional; procedure, shortened: as §3
PC-3 [5] = test: The concentration to inhibit cell proliferation of PC3 human tumor cell lines using the sulforhodamine B assay; assay type: functional; procedure, shortened: as §3
MDA-MB-231 [6] = test: The concentration to inhibit colony formation of MDA-MB-231 human tumor cell lines; assay type: functional; procedure, shortened: as §1
Homo sapiens = organism: Homo sapiens; test: as §2; assay type: functional, MCF7; procedure, shortened: as §1
MCF7 [7] = test: The concentration to inhibit cell proliferation of MCF-7 human tumor cell lines; assay type: functional
Procedure, shortened: (§4)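 Cell proliferation assay with peptide treatment. Cells are released from Petri dishes by trypsinization and counted directly. Results are expressed as percentage of control values.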

LNCaP [8] = test: The concentration to inhibit cell proliferation of LNCaP human tumor cell lines using the sulforhodamine B assay; assay type: functional; procedure, shortened: as §3
PC-3 [9] = test: The concentration to inhibit cell proliferation of PC3 human tumor cell lines; assay type: functional; procedure, shortened: as §4
MDA-MB-231 [10] = test: The concentration to inhibit cell proliferation of MDA-MB-231 human tumor cell lines; assay type: functional; procedure, shortened: as §4
LNCaP [11] = test: The concentration to inhibit cell proliferation of LNCaP human tumor cell lines; assay type: functional

Compound	Inhibition (PC-3 [1]) [%]	Inhibition (MCF7 [2]) [%]	Inhibition (MDA-MB-231 [3]) [%]	Inhibition (Ishikawa) [%]	Inhibition (MCF7 [4]) [%]	Inhibition (PC-3 [5]) [%]	Inhibition (MDA-MB-231 [6]) [%]	Inhibition (Homo sapiens) [%]	Inhibition (MCF7 [7]) [%]	Inhibition (LNCaP [8]) [%]	Inhibition (PC-3 [9]) [%]	Inhibition (MDA-MB-231 [10]) [%]	Inhibition (LNCaP [11]) [%]
CCNC(=O)[C@@H]1CCCN1C(=O)[C@H](CCCCN)NC(=O)[C@H](Cc1c[nH]c2ccccc12)NC(=O)[C@H](CC(=O)O)NC(=O)[C@H](Cc1c[nH]cn1)NC(=O)[C@H](CO)NC(=O)[C@H](Cc1c[nH]c2ccccc12)NC(=O)[C@H](Cc1c[nH]cn1)NC(=O)[C@@H]1CCC(=O)N1 ([pGlu]HWSHDWKP-NHEt)	22	28	32	13	20	15	27	–	–	–	–	–	–
NCCCC[C@H](NC(=O)[C@H](Cc1c[nH]c2ccccc12)NC(=O)[C@H](CC(=O)O)NC(=O)[C@H](Cc1c[nH]cn1)NC(=O)[C@H](CO)NC(=O)[C@H](Cc1c[nH]c2ccccc12)NC(=O)[C@H](Cc1c[nH]cn1)NC(=O)[C@@H]1CCC(=O)N1)C(=O)N1CCC[C@H]1C(=O)NCC(N)=O	21	45	19	18	20	12	44	18	18	40	14	18	32
NCCCC[C@H](NC(=O)[C@H](Cc1ccccc1)NC(=O)[C@H](CC(=O)O)NC(=O)[C@H](Cc1c[nH]cn1)NC(=O)[C@H](CO)NC(=O)[C@H](Cc1c[nH]c2ccccc12)NC(=O)[C@H](Cc1c[nH]cn1)NC(=O)[C@@H]1CCC(=O)N1)C(=O)N1CCC[C@H]1C(=O)NCC(N)=O	–	26	–	–	–	–	21	–	–	–	–	–	–
NCCCC[C@H](NC(=O)[C@H](Cc1c[nH]c2ccccc12)NC(=O)[C@H](CCC(=O)O)NC(=O)[C@H](Cc1c[nH]cn1)NC(=O)[C@H](CO)NC(=O)[C@H](Cc1c[nH]c2ccccc12)NC(=O)[C@H](Cc1c[nH]cn1)NC(=O)[C@@H]1CCC(=O)N1)C(=O)N1CCC[C@H]1C(=O)NCC(N)=O	20	44	27	5	17	12	25	–	–	–	–	–	–
C[C@@H](NC(=O)[C@@H]1CCCN1C(=O)[C@H](CCCCN)NC(=O)[C@H](Cc1c[nH]c2ccccc12)NC(=O)[C@H](CC(=O)O)NC(=O)[C@H](Cc1c[nH]cn1)NC(=O)[C@H](CO)NC(=O)[C@H](Cc1c[nH]c2ccccc12)NC(=O)[C@H](Cc1c[nH]cn1)NC(=O)[C@@H]1CCC(=O)N1)C(N)=O	3	4	8	6	8	2	15	–	–	–	–	–	–
NCCCC[C@H](NC(=O)[C@H](CO)NC(=O)[C@H](Cc1c[nH]c2ccccc12)NC(=O)[C@H](Cc1c[nH]cn1)NC(=O)[C@@H]1CCC(=O)N1)C(=O)N[C@@H](CC(=O)O)C(=O)N[C@@H](Cc1c[nH]c2ccccc12)C(=O)N[C@@H](CCCCN)C(=O)N1CCC[C@H]1C(=O)NCC(N)=O	0	5	2	6	4	–	4	–	–	–	–	–	–
NCCCC[C@H](NC(=O)[C@H](CO)NC(=O)[C@H](Cc1c[nH]c2ccccc12)NC(=O)[C@H](Cc1c[nH]cn1)NC(=O)[C@@H]1CCC(=O)N1)C(=O)N[C@H]1CC(=O)NCCCC[C@@H](C(=O)N2CCC[C@H]2C(=O)NCC(N)=O)NC(=O)[C@H](Cc2c[nH]c3ccccc23)NC1=O	11	44	21	13	19	16	27	–	–	–	–	–	–
CC(C)C[C@H](NC(=O)CNC(=O)[C@H](Cc1ccc(O)cc1)NC(=O)[C@H](CO)NC(=O)[C@H](Cc1c[nH]c2ccccc12)NC(=O)[C@H](Cc1c[nH]cn1)NC(=O)[C@@H]1CCC(=O)N1)C(=O)N[C@@H](CCCN=C(N)N)C(=O)N1CCC[C@H]1C(=O)NCC(N)=O	15	27	–	17	–	–	29	–	–	–	–	–	–
NCCCC[C@H](NC(=O)[C@H](Cc1c[nH]c2ccccc12)NC(=O)[C@H](Cc1c[nH]cn1)NC(=O)[C@@H]1CCC(=O)N1)C(=O)N[C@@H](Cc1c[nH]cn1)C(=O)N[C@@H](CC(=O)O)C(=O)N[C@@H](Cc1c[nH]c2ccccc12)C(=O)N[C@@H](CCCCN)C(=O)N1CCC[C@H]1C(=O)NCC(N)=O	15	40	–	21	–	–	35	–	–	–	–	–	–
NC(=O)CNC(=O)[C@@H]1CCCN1C(=O)[C@@H]1CCCCNC(=O)C[C@H](NC(=O)[C@H](Cc2c[nH]cn2)NC(=O)[C@H](CO)NC(=O)[C@H](Cc2c[nH]c3ccccc23)NC(=O)[C@H](Cc2c[nH]cn2)NC(=O)[C@@H]2CCC(=O)N2)C(=O)N[C@@H](Cc2c[nH]c3ccccc23)C(=O)N1	18	44	16	16	20	11	27	–	–	–	–	–	–
NCCCC[C@H](NC(=O)[C@H](Cc1c[nH]c2ccccc12)NC(=O)[C@H](CC(=O)O)NC(=O)[C@H](Cc1c[nH]cn1)NC(=O)[C@H](CO)NC(=O)[C@H](Cc1c[nH]c2ccccc12)NC(=O)[C@H](Cc1c[nH]cn1)NC(=O)[C@@H]1CCC(=O)N1)C(=O)N1CC=C[C@H]1C(=O)NCC(N)=O	19	42	18	21	19	14	42	–	–	–	–	–	–
NCCCC[C@H](NC(=O)[C@H](Cc1cn(C=O)c2ccccc12)NC(=O)[C@H](CC(=O)O)NC(=O)[C@H](Cc1c[nH]cn1)NC(=O)[C@H](CO)NC(=O)[C@H](Cc1cn(C=O)c2ccccc12)NC(=O)[C@H](Cc1c[nH]cn1)NC(=O)[C@@H]1CCC(=O)N1)C(=O)N1CC=C[C@H]1C(=O)NCC(N)=O	20	31	–	24	–	–	32	–	–	–	–	–	–
CC(=O)NCCCC[C@H](NC(=O)[C@H](Cc1c[nH]c2ccccc12)NC(=O)[C@H](Cc1c[nH]cn1)NC(=O)[C@@H]1CCC(=O)N1)C(=O)N[C@@H](Cc1c[nH]cn1)C(=O)N[C@@H](CC(=O)O)C(=O)N[C@@H](Cc1c[nH]c2ccccc12)C(=O)N[C@@H](CCCCN)C(=O)N1CCC[C@H]1C(=O)NCC(N)=O	12	52	–	14	–	–	42	–	–	–	–	–	–
